Most compounds without a hit are left out; they make up all but 1.6% or so of the library.
TLR4-MyD88 BLA = inhibitors of human TLR4-MyD88 binding | O00206+Q99836 | HeLa CL3-4 TLR4/MyD88 BLA complementation, FRET ratio | inhibition, % at 8.4 µM | 0.18% of 200,000 active | AID 861; in the data active = inhibition above about 25%;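 also: 0% = vehicle and 100% = reference inhibitor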
Beta2AR agonist = activates human beta-2 adrenergic receptor causing internalization; P07550; Am2.2-beta2AR cells, FAP receptor internalization, flow cytometry; response, % (test concentration not listed); 0.43% of 340,000 active;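 active = response above a set limit, near 3 SD of response in nonfluorescent compounds, cut at about 42% in these data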
NOD2-RIPK2 inh = blocks binding of human NOD2 to RIPK2; CHO BLA complementation NOD2-RIPK2, CCF4 ratio; inhibition, % at 4.98 µM; 0.38% of 360,000 active; AID 624267; in the data active = inhibition above about 21%;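 also: 0% = vehicle only and 100% = reference blocker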
TLR9-MyD88 inh = blocks human TLR9 binding to MyD88; inhibition, % at 4.98 µM; 0.21% of 340,000 active; CHO BLA complementation TLR9-MyD88, CCF4 FRET ratio;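 active = inhibition above the mean over all tested compounds plus 3 SD, cut at about 21% in these data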;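 also: 0% = DMSO only wells and 100% = clavulanate BLA inhibitor control wells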
Target sequence (Q99836 whole entry, looked up): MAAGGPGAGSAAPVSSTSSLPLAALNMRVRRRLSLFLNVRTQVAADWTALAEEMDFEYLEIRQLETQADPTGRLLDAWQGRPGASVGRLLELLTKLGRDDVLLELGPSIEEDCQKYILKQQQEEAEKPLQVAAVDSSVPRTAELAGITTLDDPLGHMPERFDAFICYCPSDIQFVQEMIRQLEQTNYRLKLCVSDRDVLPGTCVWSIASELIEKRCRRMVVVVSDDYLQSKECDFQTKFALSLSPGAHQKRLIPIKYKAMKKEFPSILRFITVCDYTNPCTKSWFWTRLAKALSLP
Target sequence (Q9NR96 whole entry, looked up): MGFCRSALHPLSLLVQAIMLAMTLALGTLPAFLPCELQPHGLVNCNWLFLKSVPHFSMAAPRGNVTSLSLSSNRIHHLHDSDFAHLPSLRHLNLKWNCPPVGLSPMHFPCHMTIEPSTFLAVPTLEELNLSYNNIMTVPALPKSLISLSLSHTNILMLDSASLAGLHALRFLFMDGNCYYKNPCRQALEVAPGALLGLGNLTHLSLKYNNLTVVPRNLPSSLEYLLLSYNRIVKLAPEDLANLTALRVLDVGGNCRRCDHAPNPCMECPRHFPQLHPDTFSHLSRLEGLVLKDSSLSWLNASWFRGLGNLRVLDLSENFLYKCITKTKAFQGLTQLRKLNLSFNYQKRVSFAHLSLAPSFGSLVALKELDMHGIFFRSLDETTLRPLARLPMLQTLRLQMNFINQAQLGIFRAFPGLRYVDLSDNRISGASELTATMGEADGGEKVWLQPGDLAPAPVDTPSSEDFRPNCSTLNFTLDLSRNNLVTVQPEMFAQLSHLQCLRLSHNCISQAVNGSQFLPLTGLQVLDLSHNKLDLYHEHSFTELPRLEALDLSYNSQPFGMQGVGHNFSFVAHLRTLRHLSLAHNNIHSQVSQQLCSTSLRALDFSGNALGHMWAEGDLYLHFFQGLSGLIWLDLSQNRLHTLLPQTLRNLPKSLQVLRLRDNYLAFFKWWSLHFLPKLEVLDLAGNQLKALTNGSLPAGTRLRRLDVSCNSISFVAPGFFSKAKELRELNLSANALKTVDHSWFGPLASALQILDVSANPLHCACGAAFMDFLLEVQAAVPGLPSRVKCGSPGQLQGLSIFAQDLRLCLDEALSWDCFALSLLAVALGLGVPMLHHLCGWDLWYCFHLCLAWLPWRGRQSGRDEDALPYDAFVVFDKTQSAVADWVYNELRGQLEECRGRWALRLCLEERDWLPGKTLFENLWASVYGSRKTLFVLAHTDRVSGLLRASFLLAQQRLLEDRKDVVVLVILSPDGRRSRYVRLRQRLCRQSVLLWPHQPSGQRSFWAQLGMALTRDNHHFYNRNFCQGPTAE
Dynein transport = dynein cargo transport inhibition; 3617.4 mouse cells, GR-EGFP nuclear translocation imaging; test concentration mostly 20 µM; stimulated with dexamethasone, 1 µM; active compounds read low; z-score, hits read low; 0.47% of 220,000 active; AID 1381;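 active = plate z-score of nuclear minus cytoplasmic receptor signal below a set negative limit, without overly bright fluorescence or cell loss, cut at about -3.5 in these data, passing the limit was not always enough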;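 also: z-score of nuclear minus cytoplasmic ring GR-EGFP intensity difference per well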
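Buffer or medium: tetracycline-free induction medium containing charcoal-stripped FBS / Reagent: dexamethasone agonist, 1.0 µM final, for 30 min / Technique: automated 10x imaging of fixed Hoechst-stained cells / Times: induction 48 h, compound 1 h, agonist 30 min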
ABHD5-PLIN5 inh = inhibitors of human ABHD5-perilipin-5 interaction. Q00G26+Q8WTS1. Split G. princeps luciferase complementation, luminescence, 4 h. inhibition, % at 4 µM. 0.78% of 360,000 active;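 active = inhibition above the mean inhibition across every tested compound plus 3 SD, cut at about 22% in these data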;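 also: 0% = DMSO only wells and the 100% control is not disclosed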
Active calls of the source: *; / = no result shown.

SMILES | TLR4-MyD88 BLA | Beta2AR agonist | NOD2-RIPK2 inh | TLR9-MyD88 inh | Dynein transport | ABHD5-PLIN5 inh
Cc1cc(C)c(C(=O)/C=C/c2ccc(C(C)C)cc2)c(=O)[nH]1 | -7 | 6 | -2 | 2 | -1.7 | 37*
CN(CC(=O)Nc1ccc(N2CCOCC2)cc1)C(=O)CCc1cc(C(C)(C)C)c(O)c(C(C)(C)C)c1 | / | -2 | 10 | 1 | / | -4
COc1ccc(/C=C2/CCOC2=O)cc1 | -4 | 1 | -2 | 5 | -0.56 | 0
CC1CC(=O)C(C(C2=C(O)CC(C)CC2=O)c2ccccc2)=C(O)C1 (configuration not stated) | / | 3 | 2 | -1 | / | 23*
Cn1c(SCc2ccc(Cl)cc2)nnc1C1CC1 | -2 | -9 | 3 | 6 | 0.0023 | -8
COC(=O)C1=C(C)N(Cc2ccccc2)C(=NCc2ccccc2)N[C@H]1c1cccc(C(F)(F)F)c1 | / | 28 | 14 | -1 | / | 2
O=C1NN(c2ccc(Cl)c(Cl)c2)C(=O)/C1=C/c1cccc(OC(=O)c2cccs2)c1 | 9 | / | / | / | -3.8* | /
C=CC[C@@H](Cc1ccc(F)cc1)C(=O)OC[C@@H]1CCCN1C(=O)[C@H](CC=C)CC(=O)N(CCO)Cc1ccccc1 | / | 1 | 8 | 0 | / | 0
O=C(Cn1cnc(S(=O)(=O)N2CCOCC2)c1)Nc1ccc(OC(F)(F)F)cc1 | / | -2 | -8 | -6 | / | -7
O=C(N/N=C/c1ccc(OC(=O)c2ccc3c(c2)OCO3)cc1)c1cncc(Br)c1 | 0 | 52* | -5 | -1 | -0.0046 | 9
Cc1cc(-c2nc(-c3ccncc3)no2)ccc1[N+](=O)[O-] | / | -4 | -7 | 1 | / | -11
O=C(NC1=NCCS1)c1ccc(N2CCCC2=O)cc1 | 1 | 48* | -5 | -4 | -0.27 | 5
O=C1ON=C(c2ccccc2)/C1=C/c1ccc(OS(=O)(=O)c2ccccc2)cc1 | -1 | 2 | -6 | -3 | -4* | 1
CCCc1ccc2oc(C(=O)N(Cc3nccn3C)C(C)C)c(C)c2c1 | / | 2 | -6 | 1 | / | -5
COc1cc(C2Nc3cccc4cccc(c34)N2)cc(OC)c1O | -13 | 18 | 3 | 1 | -3.7* | 6
CN(c1ccc(C(=O)COC(=O)C2CC2)cc1)S(C)(=O)=O | / | 4 | -5 | -5 | / | -5
CCCCCCCCCc1conc1C(=O)CP(=O)(OC)OC | / | / | -8 | / | / | 1
OC[C@@H]1CN(Cc2ccco2)C[C@H](n2cnc3c(N4CCN(c5ccccc5)CC4)ncnc32)O1 | / | / | -4 | / | / | -9
O=Cc1cccc(OCc2cccc3ccccc23)c1 | / | 71* | 14 | 3 | / | -4
O=C(CNC(=O)COc1ccccc1)NCCN1CCOCC1 | / | -5 | 0 | -7 | / | 3
O=C(CSc1nnc(-c2ccccn2)n1Cc1ccco1)c1ccc(-c2ccccc2)cc1 | -1 | -4 | -6 | -8 | -0.75 | 57*
COc1ccc(N2CC(C(=O)Nc3nnc(SCC(=O)NCC4CCCO4)s3)CC2=O)cc1 (configuration not stated) | / | 2 | -2 | 1 | / | 0
CC1(Cc2ccc(Cl)cc2)C(=O)Nc2c(Cl)cccc21 (configuration not stated) | / | / | 12 | / | / | -4
COc1ccc(-c2nn(-c3ccccc3)cc2/C=C/C(=O)N2CCN(c3ccccn3)CC2)cc1 | -2 | 55* | -4 | -17 | -0.038 | 1
COc1cc(NC(=O)c2ccc3c(=O)n(Cc4ccco4)c(=S)[nH]c3c2)cc(OC)c1OC | -4 | 5 | 6 | -3 | -0.35 | 22*
SMILES | TLR4-MyD88 BLA | Beta2AR agonist | NOD2-RIPK2 inh | TLR9-MyD88 inh | Dynein transport | ABHD5-PLIN5 inh
COc1ccc(C(CC(=O)c2ccccc2)CC(=O)c2ccccc2)cc1 | / | -4 | -16 | 0 | 0.87 | 0
O=C(O)CCCN1C(=O)/C(=C\c2ccco2)SC1=S | 3 | 10 | 1 | -7 | -0.41 | 0
COc1ccc([C@@H]2C[C@H]3[C@@H](CN2S(=O)(=O)c2ccccc2)C(=O)C[C@@H](c2cccc(Cl)c2)N3S(=O)(=O)c2ccc(C)cc2)cc1 | / | / | 8 | / | / | 6
COc1ccccc1Cc1c(-c2ccc(F)cc2)nc2cc(C)c(Br)c(C)n12 | / | / | 8 | / | / | -11
O=C(/C=C/c1cn(-c2ccccc2)nc1-c1cccnc1)c1ccco1 | 11 | 81* | -3 | -5 | -3.2 | 13
Cc1noc(C)c1C(=O)Nc1cc(S(=O)(=O)N2CCCCC2)ccc1N(C)C | / | 3 | -6 | -6 | / | -3
Oc1ccc(C[C@H]2CN([C@@H](Cc3cccc(O)c3)CN3CCC[C@@H]3CN3C(=S)NC[C@@H]3Cc3ccccc3)C(=S)N2CC2CCCCC2)cc1 | / | / | -6 | / | / | 23*
COc1ccc(C(=O)Nc2ccc(N3CCN(C)CC3)cc2)cc1OC | / | 11 | -8 | 9 | / | 3
O=C1N/C(=C\c2ccc(O)cc2)C(=O)c2ccccc21 | 16 | 18 | 7 | 1 | -0.18 | 34*
O=C(OCC(=O)N1CCCC1=O)C1CCN(S(=O)(=O)c2ccc(Cl)c(C(F)(F)F)c2)CC1 | / | -25 | -10 | -2 | / | 13
C=CCN1C(=O)c2ccc(C(=O)N(C)CC(=O)Nc3ccc(Br)cc3C)cc2C1=O | / | -3 | 6 | 0 | / | -12
Cc1oc(-c2ccc3c(c2)OCCO3)cc1C(=O)NCC(=O)O | 8 | 0 | -5 | -6 | -0.67 | 22*
C=CC#CC[N+]1(CC#Cc2ccccc2)CCOCC1 | 1 | 72* | -20 | -3 | -0.27 | 7
Cc1ccc(C)c(S(=O)(=O)N2CCN(C(=O)/C=C/c3ccco3)CC2)c1 | / | -4 | -4 | 0 | / | 43*
O=C1COc2ccc(N3C(=O)C=CC3=O)cc2N1 | 1 | / | / | / | -4* | /
Cc1cccn2c(=O)c3cc(C(=O)NC4CCCCC4)c(=N)n(Cc4ccc(F)cc4)c3nc12 | / | 78* | -11 | -13 | / | -6
COc1ccc2cc(CN(Cc3ccco3)C(c3nnnn3C3CCCCC3)C(C)C)c(=O)[nH]c2c1 (configuration not stated) | 6 | 16 | -10 | 1 | -0.33 | 22*
Cc1nnc(NC(=O)c2ccc(N3CCCC3=O)cc2)s1 | / | 1 | -6 | -6 | / | -2
CCCCCCn1c(=O)n2n(c1=O)[C@@H]1CN(S(=O)(=O)c3ccc(C)cc3)C[C@]1(O)[C@@H](OC(=O)Nc1cccs1)C2 | / | / | -5 | -4 | / | -17
COc1ccc(C(=O)N[C@H](C(=O)Nc2cccc(S(=O)(=O)N3CCOCC3)c2)C(C)C)cc1 | / | / | -15 | 8 | / | 1
O=C(Cc1c[nH]c2ccccc12)NCc1ccco1 | 3 | -2 | -5 | 0 | -0.74 | -1
CC(C)c1ccc2[nH]c(O)c(N=NC(=O)c3ccc(CSc4nncn4C)cc3)c2c1 | 12 | 45* | -8 | 4 | -0.84 | 5
Cc1cc2ccccn2c1C(C[N+](=O)[O-])c1ccc(N(C)C)cc1 (configuration not stated) | -15 | 10 | 6 | 4 | -1 | 23*
